For 10 compounds, IC50 and Activity results are on record in ChEMBL document CHEMBL1153005, “Synthesis and biological evaluation of curcumin-like diarylpentanoid analogues for anti-inflammatory, antioxidant and anti-tyrosinase activities” (Eur J Med Chem, 2009).

Data set [1] can be described thus: Antioxidant activity assessed as nitric oxide scavenging activity after 60 min by Griess assay. The format is functional. In short, it runs like this: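 Sodium nitroprusside (10 mM) was incubated alone or with test compounds (7.81–500) for 60 min under light exposure. Nitrite in the mixture was measured by Griess assay, and % NO scavenging was calculated from OD versus the control. Results are the mean ± S.E.M. of three runs; IC₅₀ values were calculated.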

Data set [2] has as its system Radical scavenging activity. The data set is described as follows: Antioxidant activity assessed as DPPH free radical scavenging activity after 30 mins. The format is functional. In short, it runs like this:
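Compound stocks were made in 100% DMSO and serially diluted from 7.81 to 500. DPPH (1 mg/ml in methanol) was added, and plates were shaken gently and kept in the dark for 30 min. Absorbance was read at 517 nm, and % scavenging was calculated versus the control. Results are the mean ± S.E.M. of three runs; IC₅₀ values were calculated.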

The target in data set [3] is T1, Tyrosinase (Homo sapiens, UniProt P14679).
T1 sequence (P14679 whole entry): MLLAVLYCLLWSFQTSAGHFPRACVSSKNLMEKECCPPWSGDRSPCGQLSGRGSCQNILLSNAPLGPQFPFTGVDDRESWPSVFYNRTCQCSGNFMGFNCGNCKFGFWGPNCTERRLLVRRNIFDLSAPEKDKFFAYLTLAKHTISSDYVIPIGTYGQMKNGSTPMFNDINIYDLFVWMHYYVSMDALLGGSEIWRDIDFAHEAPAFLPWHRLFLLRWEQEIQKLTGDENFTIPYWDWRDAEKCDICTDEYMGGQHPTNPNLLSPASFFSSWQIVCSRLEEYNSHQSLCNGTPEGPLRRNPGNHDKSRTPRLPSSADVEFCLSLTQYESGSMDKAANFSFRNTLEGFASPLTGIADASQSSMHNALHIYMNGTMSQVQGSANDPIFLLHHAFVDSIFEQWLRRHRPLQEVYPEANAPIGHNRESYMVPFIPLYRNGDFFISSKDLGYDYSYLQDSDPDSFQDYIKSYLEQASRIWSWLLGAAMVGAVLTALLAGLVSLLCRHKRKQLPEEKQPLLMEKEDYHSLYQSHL
The data set is described as follows: Inhibition of tyrosinase.

In data set [4] the test system is RAW264.7. As to the kind of experiment: Antiinflammatory activity in mouse RAW264.7 cells assessed as inhibition of IFN-gamma/LPS-stimulated nitric oxide production after 17 to 20 hrs by Griess assay. The format is functional, cell-based. In short, it runs like this: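 RAW 264.7 cells were grown in DMEM with 10% FBS and 1% penicillin/streptomycin (5% CO₂, 37 °C). At 80–90% confluency they were scraped and seeded at 5 × 10⁴ cells/well. Nitrite was measured by Griess assay, and % NO inhibition was taken relative to the IFN-γ/LPS control. Results are the mean ± S.E.M. of three experiments; IC₅₀ values were computed from these.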

The nature of data set [5]: Cytotoxicity against HEMn cells. The conditions noted are these: human. The format is cell-based.
In data set [6] the test system is RAW264.7. As to the kind of experiment: Cytotoxicity against IFN-gamma/LPS-stimulated mouse RAW264.7 cells assessed as cell viability at 50 uM after 17 to 20 hrs by MTT assay. The format is cell-based. The settings on record: raw264.7, 50 µM. In short, it runs like this: (§1)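 RAW 264.7 cells were cultured and seeded as for the NO assay. In the MTT read-out, cells were incubated for 4 h at 37 °C under 5% CO₂. Formazan was dissolved in DMSO and absorbance read at 570 nm. Viability (%) = OD sample / OD control × 100. Results are the mean ± S.E.M. of three experiments.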

The test system of data set [7] is RAW264.7. As to the kind of experiment: Cytotoxicity against IFN-gamma/LPS-stimulated mouse RAW264.7 cells assessed as cell viability at 25 uM after 17 to 20 hrs by MTT assay. The format is cell-based. The settings on record: raw264.7, 25 µM. In short, it runs like this:
as §1

Where [8] appears, read: Mus musculus, RAW264.7, read-out: IC50.

Some results are limits rather than exact numbers.

In the case of `COc1cc(/C=C/C(=O)/C=C/c2ccc(O)c(OC)c2)ccc1O`, the IC50 in data set [1] (read-out: IC50) was more than 500 µM; in data set [2] (read-out: IC50) it was 257 µM; in data set [3] (read-out: IC50) it was more than 250 µM; in data set [4] (raw264.7) it was “Not Active”.

In the case of `O=C(/C=C/c1ccc(O)cc1)/C=C/c1ccc(O)cc1`, the IC50 in data set [1] (read-out: IC50) is more than 500 µM; in data set [2] (read-out: IC50), more than 500 µM; in data set [3] (read-out: IC50), 79 µM; in data set [4] (raw264.7) it was “Not Active”. Also, the Activity entry in data set [5] is listed as “Toxic”.

Take `COc1ccc(/C=C/C(=O)/C=C/c2ccc(OC)cc2F)c(F)c1`: the IC50 result in data set [1] is “Not Active”; in data set [2], “Not Active”; in data set [3] (read-out: IC50) it was more than 250 µM; in data set [4] (setting [8]), 33.1 µM.

`CC1(C)N([O])C(c2ccccc2)=[N+]([O-])C1(C)C`: the IC50 in data set [1] (read-out: IC50) came to 0.57 µM.

With `O=C(/C=C/c1ccc(F)cc1)/C=C/c1ccc(F)cc1`, the IC50 result was “Not Active” in data set [1], “Not Active” in data set [2], more than 250 µM in data set [3] (read-out: IC50) and “Not Active” in data set [4] (raw264.7).

`COc1ccc(OC)c(/C=C/C(=O)/C=C/c2cc(OC)ccc2OC)c1`: the IC50 entry in data set [1] was “Not Active”; in data set [2] it was “Not Active”; in data set [3], “Not Active”; in data set [4] (setting [8]) it was 13.6 µM. The Activity entry in data set [6] is reported as “Toxic”.

For the compound `O=C(/C=C/c1ccccc1O)/C=C/c1ccccc1O`, the IC50 is more than 500 µM in data set [1] (read-out: IC50), more than 500 µM in data set [2] (read-out: IC50), “Not Active” in data set [3] and 10.2 µM in data set [4] (setting [8]). The Activity entry in data set [6] and in data set [7] was “Toxic” throughout.

For the compound `COc1cc(/C=C/C(=O)CC(=O)/C=C/c2ccc(O)c(OC)c2)ccc1O` [CURCUMIN], the IC50 in data set [1] (read-out: IC50) was more than 500 µM; in data set [2] (read-out: IC50) it was 110 µM; in data set [3] it was “Not Active”; in data set [4] (setting [8]) it was 20.4 µM.

Take `COC(=O)[C@@H](N)CCCNC(=N)N[N+](=O)[O-]` [L-NAME]: in data set [4] (setting [8]), the IC50 was found to be 27.1 µM.

On to `O=c1c(O)c(-c2ccc(O)c(O)c2)oc2cc(O)cc(O)c12` [QUERCETIN], for which the IC50 result is “Not Active” in data set [1] and 41.8 µM in data set [2] (read-out: IC50).
